From article PMC3947313 (Journal of neurochemistry, 2013)

Assays:
ERK2-pT202pY204 = experiment: Enzyme-coupled; type: biochemical; conditions: for effect of mutation on activity toward phospho-ERK protein (in words): compared to the respective wild-type phosphatase; for decrease of kcat/Km (activity) toward phospho-ERK protein: STEP variant compared to wild-type STEP
How it was run: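 Phospho-ERK2 protein was prepared using ERK2 and MEK1 expression plasmids. Initial rates were fitted to Michaelis-Menten for Km and kcat. At substrate << Km, kcat/Km came from first-order progress-curve fitting. Values are mean ± standard error.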

[1] = test system: ERK pT202pY204 phospho-peptide; type: biochemical; conditions: compared to wild-type STEP
How it was run: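 Synthetic, HPLC-purified Tyr(P)-containing peptides were dephosphorylated at 37°C in 50 mM succinic buffer (pH 6.0), 1 mM EDTA and 2 mM DTT, ionic strength 0.15 M (NaCl). Released phosphate was measured with BIOMOL Green at 620 nm. Hydrolysis was also followed continuously by tyrosine fluorescence (excitation 280 nm, emission 305 nm). Michaelis-Menten fits gave kinetic parameters (mean ± standard error).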

B1: STEP: purified striatal-enriched protein tyrosine phosphatase (human PTPN5), wild type (protein, UniProt P54829 1-565, looked up)
Tyrosine-protein phosphatase …: MNYEGARSERENHAADDSEGGALDMCCSERLPGLPQPIVMEALDEAEGLQDSQREMPPPPPPSPPSDPAQKPPPRGAGSHSLTVRSSLCLFAASQFLLACGVLWFSGYGHIWSQNATNLVSSLLTLLKQLEPTAWLDSGTWGVPSLLLVFLSVGLVLVTTLVWHLLRTPPEPPTPLPPEDRRQSVSRQPSFTYSEWMEEKIEDDFLDLDPVPETPVFDCVMDIKPEADPTSLTVKSMGLQERRGSNVSLTLDMCTPGCNEEGFGYLMSPREESAREYLLSASRVLQAEELHEKALDPFLLQAEFFEIPMNFVDPKEYDIPGLVRKNRYKTILPNPHSRVCLTSPDPDDPLSSYINANYIRGYGGEEKVYIATQGPIVSTVADFWRMVWQEHTPIIVMITNIEEMNEKCTEYWPEEQVAYDGVEITVQKVIHTEDYRLRLISLKSGTEERGLKHYWFTSWPDQKTPDRAPPLLHLVREVEEAAQQEGPHCAPIIVHCSAGIGRTGCFIATSICCQQLRQEGVVDILKTTCQLRQDRGGMIQTCEQYQFVHHVMSLYEKQLSHQSPE
**Q.** How did the “kcat of ERK-pT202pY204 dephosphorylation” value (ERK2-pT202pY204; pH 7.0, 25°C, initial rates fitted to Michaelis-Menten, OD360) turn out when B1 was run?
**A.** 0.78 s^−1

B2: STEP (R242 and R243): STEP with combined mutation of R242 and R243 to alanine (protein, UniProt P54829 1-565, looked up, variant R242A R243A)
Tyrosine-protein phosphatase …: MNYEGARSERENHAADDSEGGALDMCCSERLPGLPQPIVMEALDEAEGLQDSQREMPPPPPPSPPSDPAQKPPPRGAGSHSLTVRSSLCLFAASQFLLACGVLWFSGYGHIWSQNATNLVSSLLTLLKQLEPTAWLDSGTWGVPSLLLVFLSVGLVLVTTLVWHLLRTPPEPPTPLPPEDRRQSVSRQPSFTYSEWMEEKIEDDFLDLDPVPETPVFDCVMDIKPEADPTSLTVKSMGLQEAAGSNVSLTLDMCTPGCNEEGFGYLMSPREESAREYLLSASRVLQAEELHEKALDPFLLQAEFFEIPMNFVDPKEYDIPGLVRKNRYKTILPNPHSRVCLTSPDPDDPLSSYINANYIRGYGGEEKVYIATQGPIVSTVADFWRMVWQEHTPIIVMITNIEEMNEKCTEYWPEEQVAYDGVEITVQKVIHTEDYRLRLISLKSGTEERGLKHYWFTSWPDQKTPDRAPPLLHLVREVEEAAQQEGPHCAPIIVHCSAGIGRTGCFIATSICCQQLRQEGVVDILKTTCQLRQDRGGMIQTCEQYQFVHHVMSLYEKQLSHQSPE
**Q.** With B2 as the molecule, how does the “effect of combined R-to-A mutation on ERK dephosphorylation (in words)” value (ERK2-pT202pY204; compared to single R-to-A mutations of STEP) read?
**A.** did not promote a further decrease

B3: Q462H: STEP WPD-loop mutant Q462H (protein, UniProt P54829 1-565, looked up, variant Q462H)
Tyrosine-protein phosphatase …: MNYEGARSERENHAADDSEGGALDMCCSERLPGLPQPIVMEALDEAEGLQDSQREMPPPPPPSPPSDPAQKPPPRGAGSHSLTVRSSLCLFAASQFLLACGVLWFSGYGHIWSQNATNLVSSLLTLLKQLEPTAWLDSGTWGVPSLLLVFLSVGLVLVTTLVWHLLRTPPEPPTPLPPEDRRQSVSRQPSFTYSEWMEEKIEDDFLDLDPVPETPVFDCVMDIKPEADPTSLTVKSMGLQERRGSNVSLTLDMCTPGCNEEGFGYLMSPREESAREYLLSASRVLQAEELHEKALDPFLLQAEFFEIPMNFVDPKEYDIPGLVRKNRYKTILPNPHSRVCLTSPDPDDPLSSYINANYIRGYGGEEKVYIATQGPIVSTVADFWRMVWQEHTPIIVMITNIEEMNEKCTEYWPEEQVAYDGVEITVQKVIHTEDYRLRLISLKSGTEERGLKHYWFTSWPDHKTPDRAPPLLHLVREVEEAAQQEGPHCAPIIVHCSAGIGRTGCFIATSICCQQLRQEGVVDILKTTCQLRQDRGGMIQTCEQYQFVHHVMSLYEKQLSHQSPE
**Q.** B3 was tested. Which “effect of mutation on Km for the phospho-ERK-peptide (in words)” value [1] did it give?
**A.** significantly lower

**Q.** And the “effect of mutation on activity toward phospho-ERK protein (in words)” value (ERK2-pT202pY204)?
**A.** increase

B4: R242A: STEP KIM mutant R242A (protein, UniProt P54829 1-565, looked up, variant R242A)
Tyrosine-protein phosphatase …: MNYEGARSERENHAADDSEGGALDMCCSERLPGLPQPIVMEALDEAEGLQDSQREMPPPPPPSPPSDPAQKPPPRGAGSHSLTVRSSLCLFAASQFLLACGVLWFSGYGHIWSQNATNLVSSLLTLLKQLEPTAWLDSGTWGVPSLLLVFLSVGLVLVTTLVWHLLRTPPEPPTPLPPEDRRQSVSRQPSFTYSEWMEEKIEDDFLDLDPVPETPVFDCVMDIKPEADPTSLTVKSMGLQEARGSNVSLTLDMCTPGCNEEGFGYLMSPREESAREYLLSASRVLQAEELHEKALDPFLLQAEFFEIPMNFVDPKEYDIPGLVRKNRYKTILPNPHSRVCLTSPDPDDPLSSYINANYIRGYGGEEKVYIATQGPIVSTVADFWRMVWQEHTPIIVMITNIEEMNEKCTEYWPEEQVAYDGVEITVQKVIHTEDYRLRLISLKSGTEERGLKHYWFTSWPDQKTPDRAPPLLHLVREVEEAAQQEGPHCAPIIVHCSAGIGRTGCFIATSICCQQLRQEGVVDILKTTCQLRQDRGGMIQTCEQYQFVHHVMSLYEKQLSHQSPE
**Q.** B4 was tested. Which “decrease of kcat/Km (activity) toward phospho-ERK protein” value (from here on “decrease of kcat/Km”) (ERK2-pT202pY204; pH 7.0, 25°C) did it give?
**A.** 4 fold

B5: L249A: STEP KIM mutant L249A (protein, UniProt P54829 1-565, looked up, variant L249A)
Tyrosine-protein phosphatase …: MNYEGARSERENHAADDSEGGALDMCCSERLPGLPQPIVMEALDEAEGLQDSQREMPPPPPPSPPSDPAQKPPPRGAGSHSLTVRSSLCLFAASQFLLACGVLWFSGYGHIWSQNATNLVSSLLTLLKQLEPTAWLDSGTWGVPSLLLVFLSVGLVLVTTLVWHLLRTPPEPPTPLPPEDRRQSVSRQPSFTYSEWMEEKIEDDFLDLDPVPETPVFDCVMDIKPEADPTSLTVKSMGLQERRGSNVSATLDMCTPGCNEEGFGYLMSPREESAREYLLSASRVLQAEELHEKALDPFLLQAEFFEIPMNFVDPKEYDIPGLVRKNRYKTILPNPHSRVCLTSPDPDDPLSSYINANYIRGYGGEEKVYIATQGPIVSTVADFWRMVWQEHTPIIVMITNIEEMNEKCTEYWPEEQVAYDGVEITVQKVIHTEDYRLRLISLKSGTEERGLKHYWFTSWPDQKTPDRAPPLLHLVREVEEAAQQEGPHCAPIIVHCSAGIGRTGCFIATSICCQQLRQEGVVDILKTTCQLRQDRGGMIQTCEQYQFVHHVMSLYEKQLSHQSPE
**Q.** With B5 as the molecule, how does the “decrease of kcat/Km” value (ERK2-pT202pY204; pH 7.0, 25°C) read?
**A.** 2.5 fold

B6: L251A: STEP KIM mutant L251A (protein, UniProt P54829 1-565, looked up, variant L251A)
Tyrosine-protein phosphatase …: MNYEGARSERENHAADDSEGGALDMCCSERLPGLPQPIVMEALDEAEGLQDSQREMPPPPPPSPPSDPAQKPPPRGAGSHSLTVRSSLCLFAASQFLLACGVLWFSGYGHIWSQNATNLVSSLLTLLKQLEPTAWLDSGTWGVPSLLLVFLSVGLVLVTTLVWHLLRTPPEPPTPLPPEDRRQSVSRQPSFTYSEWMEEKIEDDFLDLDPVPETPVFDCVMDIKPEADPTSLTVKSMGLQERRGSNVSLTADMCTPGCNEEGFGYLMSPREESAREYLLSASRVLQAEELHEKALDPFLLQAEFFEIPMNFVDPKEYDIPGLVRKNRYKTILPNPHSRVCLTSPDPDDPLSSYINANYIRGYGGEEKVYIATQGPIVSTVADFWRMVWQEHTPIIVMITNIEEMNEKCTEYWPEEQVAYDGVEITVQKVIHTEDYRLRLISLKSGTEERGLKHYWFTSWPDQKTPDRAPPLLHLVREVEEAAQQEGPHCAPIIVHCSAGIGRTGCFIATSICCQQLRQEGVVDILKTTCQLRQDRGGMIQTCEQYQFVHHVMSLYEKQLSHQSPE
**Q.** B6 was tested. Which “decrease of kcat/Km” value (ERK2-pT202pY204; pH 7.0, 25°C) did it give?
**A.** 7 fold

B7: E543: STEP Q-loop mutant, conserved E543 mutated to arginine (protein, UniProt P54829 1-565, looked up, variant E543R)
Tyrosine-protein phosphatase …: MNYEGARSERENHAADDSEGGALDMCCSERLPGLPQPIVMEALDEAEGLQDSQREMPPPPPPSPPSDPAQKPPPRGAGSHSLTVRSSLCLFAASQFLLACGVLWFSGYGHIWSQNATNLVSSLLTLLKQLEPTAWLDSGTWGVPSLLLVFLSVGLVLVTTLVWHLLRTPPEPPTPLPPEDRRQSVSRQPSFTYSEWMEEKIEDDFLDLDPVPETPVFDCVMDIKPEADPTSLTVKSMGLQERRGSNVSLTLDMCTPGCNEEGFGYLMSPREESAREYLLSASRVLQAEELHEKALDPFLLQAEFFEIPMNFVDPKEYDIPGLVRKNRYKTILPNPHSRVCLTSPDPDDPLSSYINANYIRGYGGEEKVYIATQGPIVSTVADFWRMVWQEHTPIIVMITNIEEMNEKCTEYWPEEQVAYDGVEITVQKVIHTEDYRLRLISLKSGTEERGLKHYWFTSWPDQKTPDRAPPLLHLVREVEEAAQQEGPHCAPIIVHCSAGIGRTGCFIATSICCQQLRQEGVVDILKTTCQLRQDRGGMIQTCRQYQFVHHVMSLYEKQLSHQSPE
**Q.** B7 was tested. Which “effect of mutation on activity toward phospho-ERK protein (in words)” value (ERK2-pT202pY204) did it give?
**A.** no effect

B8: R243A: STEP KIM mutant R243A (protein, UniProt P54829 1-565, looked up, variant R243A)
Tyrosine-protein phosphatase …: MNYEGARSERENHAADDSEGGALDMCCSERLPGLPQPIVMEALDEAEGLQDSQREMPPPPPPSPPSDPAQKPPPRGAGSHSLTVRSSLCLFAASQFLLACGVLWFSGYGHIWSQNATNLVSSLLTLLKQLEPTAWLDSGTWGVPSLLLVFLSVGLVLVTTLVWHLLRTPPEPPTPLPPEDRRQSVSRQPSFTYSEWMEEKIEDDFLDLDPVPETPVFDCVMDIKPEADPTSLTVKSMGLQERAGSNVSLTLDMCTPGCNEEGFGYLMSPREESAREYLLSASRVLQAEELHEKALDPFLLQAEFFEIPMNFVDPKEYDIPGLVRKNRYKTILPNPHSRVCLTSPDPDDPLSSYINANYIRGYGGEEKVYIATQGPIVSTVADFWRMVWQEHTPIIVMITNIEEMNEKCTEYWPEEQVAYDGVEITVQKVIHTEDYRLRLISLKSGTEERGLKHYWFTSWPDQKTPDRAPPLLHLVREVEEAAQQEGPHCAPIIVHCSAGIGRTGCFIATSICCQQLRQEGVVDILKTTCQLRQDRGGMIQTCEQYQFVHHVMSLYEKQLSHQSPE
**Q.** B8 was tested. Which “decrease of kcat/Km” value (ERK2-pT202pY204; pH 7.0, 25°C) did it give?
**A.** 6 fold
